Reference: ChEMBL document CHEMBL1811814, “Synthesis and evaluation of indole, pyrazole, chromone and pyrimidine based conjugates for tumor growth inhibitory activities--development of highly efficacious cytotoxic agents” (Eur J Med Chem, 2010)

What was measured:
Assay type in all cases: functional
Design in all cases: scale not given: the % may be the effect or the level left
TK-10 = test: Growth inhibition of human TK10 cells assessed tumor cell growth at 10^-5 M
In short: (§1)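 Single-dose screen at 10^-5 M across the 60 human tumor cell line panel, run to NCI standards. The value is the percent growth of each cell line in the presence of compound. Compounds active at this dose moved on to five-concentration testing (10^-4 to 10^-8 M).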

CAKI-1 = test: Growth inhibition of human Caki1 cells assessed tumor cell growth at 10^-5 M
In short: (§2)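 NCI 60-human-tumor-cell-line panel screen. Each compound was tested at a single concentration of 10^-5 M, and percent growth of tumor cells was recorded for each cell line. Growth inhibition was expressed from these percent-growth values.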

HCC 2998 = test: Growth inhibition of human HCC2998 cells assessed tumor cell growth at 10^-5 M; in short: as §2
DU-145 = test: Growth inhibition of human DU145 cells assessed tumor cell growth at 10^-5 M; in short: as §2
HT-29 = test: Growth inhibition of human HT-29 cells assessed tumor cell growth at 10^-5 M; in short: as §2
MOLT-4 = test: Growth inhibition of human MOLT4 cells assessed tumor cell growth at 10^-5 M; in short: as §2
U-251 = test: Growth inhibition of human U251 cells assessed tumor cell growth at 10^-5 M; in short: as §1
SF-295 = test: Growth inhibition of human SF295 cells assessed tumor cell growth at 10^-5 M; in short: as §2
OVCAR-3 = test: Growth inhibition of human OVCAR3 cells assessed tumor cell growth at 10^-5 M; in short: as §2
PC-3 = test: Growth inhibition of human PC3 cells assessed tumor cell growth at 10^-5 M; in short: as §2
K562 = test: Growth inhibition of human K562 cells assessed tumor cell growth at 10^-5 M; in short: as §2
A549 = test: Growth inhibition of human A549 cells assessed tumor cell growth at 10^-5 M; in short: as §2
M14 = test: Growth inhibition of human M14 cells assessed tumor cell growth at 10^-5 M; in short: as §2
OVCAR-8 = test: Growth inhibition of human OVCAR8 cells assessed tumor cell growth at 10^-5 M; in short: as §2
OVCAR-5 = test: Growth inhibition of human OVCAR5 cells assessed tumor cell growth at 10^-5 M; in short: as §2
HCT-116 = test: Growth inhibition of human HCT116 cells assessed tumor cell growth at 10^-5 M; in short: as §2
NCI-H226 = test: Growth inhibition of human NCI-H226 cells assessed tumor cell growth at 10^-5 M; in short: as §2
NCI-H460 = test: Growth inhibition of human NCI-H460 cells assessed tumor cell growth at 10^-5 M; in short: as §2
OVCAR-4 = test: Growth inhibition of human OVCAR4 cells assessed tumor cell growth at 10^-5 M; in short: as §2
SW-620 = test: Growth inhibition of human SW620 cells assessed tumor cell growth at 10^-5 M; in short: as §1
SK-MEL-5 = test: Growth inhibition of human SK-MEL-5 cells assessed tumor cell growth at 10^-5 M; in short: as §2
NCI-H522 = test: Growth inhibition of human NCI-H522 cells assessed tumor cell growth at 10^-5 M; in short: as §2
[1] = Growth inhibition of human Hs 578T cells assessed tumor cell growth at 10^-5 M; in short: as §2
UO-31 = test: Growth inhibition of human UO31 cells assessed tumor cell growth at 10^-5 M; in short: as §1
SF-268 = test: Growth inhibition of human SF268 cells assessed tumor cell growth at 10^-5 M; in short: as §2
LOX IMVI = test: Growth inhibition of human LOXIMVI cells assessed tumor cell growth at 10^-5 M; in short: as §2
A498 = test: Growth inhibition of human A498 cells assessed tumor cell growth at 10^-5 M; in short: as §2
HCT-15 = test: Growth inhibition of human HCT15 cells assessed tumor cell growth at 10^-5 M; in short: as §2
HL-60(TB) = test: Growth inhibition of human HL-60(TB) cells assessed tumor cell growth at 10^-5 M
In short: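 HL-60(TB), part of the 60-line panel, tested at a single concentration of 10^-5 M. The read-out is percent tumor cell growth relative to untreated growth.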

NCI-H23 = test: Growth inhibition of human NCI-H23 cells assessed tumor cell growth at 10^-5 M; in short: as §2
HOP-62 = test: Growth inhibition of human HOP62 cells assessed tumor cell growth at 10^-5 M; in short: as §2
EKVX = test: Growth inhibition of human EKVX cells assessed tumor cell growth at 10^-5 M; in short: as §2
UACC-62 = test: Growth inhibition of human UACC62 cells assessed tumor cell growth at 10^-5 M; in short: as §1
UACC-257 = test: Growth inhibition of human UACC257 cells assessed tumor cell growth at 10^-5 M; in short: as §1
MDA-MB-435 = test: Growth inhibition of human MDA-MB-435 cells assessed tumor cell growth at 10^-5 M; in short: as §2
HOP-92 = test: Growth inhibition of human HOP92 cells assessed tumor cell growth at 10^-5 M; in short: as §2
IGROV-1 = test: Growth inhibition of human IGROV1 cells assessed tumor cell growth at 10^-5 M; in short: as §2
T47D = test: Growth inhibition of human T47D cells assessed tumor cell growth at 10^-5 M; in short: as §1
SK-MEL-28 = test: Growth inhibition of human SK-MEL-28 cells assessed tumor cell growth at 10^-5 M; in short: as §2
COLO 205 = test: Growth inhibition of human COLO205 cells assessed tumor cell growth at 10^-5 M; in short: as §2
ACHN = test: Growth inhibition of human ACHN cells assessed tumor cell growth at 10^-5 M; in short: as §2
CCRF-CEM = test: Growth inhibition of human CCRF-CEM cells assessed tumor cell growth at 10^-5 M; in short: as §2
786-0 = test: Growth inhibition of human 786-0 cells assessed tumor cell growth at 10^-5 M; in short: as §2
SK-MEL-2 = test: Growth inhibition of human SK-MEL-2 cells assessed tumor cell growth at 10^-5 M; in short: as §2
Malme-3M = test: Growth inhibition of human MALME-3M cells assessed tumor cell growth at 10^-5 M; in short: as §2
SK-OV-3 = test: Growth inhibition of human SKOV3 cells assessed tumor cell growth at 10^-5 M; in short: as §2
BT-549 = test: Growth inhibition of human BT549 cells assessed tumor cell growth at 10^-5 M; in short: as §2
SN12C = test: Growth inhibition of human SN12C cells assessed tumor cell growth at 10^-5 M; in short: as §2
SNB-19 = test: Growth inhibition of human SNB19 cells assessed tumor cell growth at 10^-5 M; in short: as §1
NCI-H322M = test: Growth inhibition of human NCI-H322M cells assessed tumor cell growth at 10^-5 M; in short: as §2
MDA-MB-468 = test: Growth inhibition of human MDA-MB-468 cells assessed tumor cell growth at 10^-5 M; in short: as §2
MCF7 = test: Growth inhibition of human MCF7 cells assessed tumor cell growth at 10^-5 M; in short: as §2
MDA-MB-231 = test: Growth inhibition of human MDA-MB-231 cells assessed tumor cell growth at 10^-5 M; in short: as §2
RXF 393 = test: Growth inhibition of human RXF393 cells assessed tumor cell growth at 10^-5 M; in short: as §2
NCI/ADR-RES = test: Growth inhibition of human NCI/ADR-RES cells assessed tumor cell growth at 10^-5 M; in short: as §2
KM12 = test: Growth inhibition of human KM12 cells assessed tumor cell growth at 10^-5 M; in short: as §2
SNB-75 = test: Growth inhibition of human SNB75 cells assessed tumor cell growth at 10^-5 M; in short: as §1
SF-539 = test: Growth inhibition of human SF539 cells assessed tumor cell growth at 10^-5 M; in short: as §2
[2] = Growth inhibition of human […] cells assessed tumor cell growth at 10^-5 M; in short: as §2

`C=CCn1cc(/C=C2\C(=O)N(c3cccc(Cl)c3)N=C2C)c2ccccc21` gave an Activity (TK-10) of 110.49%, an Activity (CAKI-1) of 73.37% and an Activity (HCC 2998) of 103.61%. For the same molecule, the Activity (DU-145) was 101.89%, the Activity (HT-29) was 105.44% and the Activity (MOLT-4) was 75.53%. It also gave an Activity (U-251) of 98.8%, an Activity (SF-295) of 89.63% and an Activity (OVCAR-3) of 116.71%. It also gave an Activity (PC-3) of 101.22%, an Activity (K562) of 77.68% and an Activity (A549) of 104.05%. The Activity (M14) was 96.28%, the Activity (OVCAR-8) was 88.73% and the Activity (OVCAR-5) was 86.3%. The Activity (HCT-116) was 89.43%, the Activity (NCI-H226) was 70.94% and the Activity (NCI-H460) was 91.1%. The Activity (OVCAR-4) was 82.6%, the Activity (SW-620) was 97.77% and the Activity (SK-MEL-5) was 85.6%. For the same molecule, the Activity (NCI-H522) was 104.32%, the Activity [1] was 97.36% and the Activity (UO-31) was 74.52%. The Activity (SF-268) was 101.01%, the Activity (LOX IMVI) was 90.56% and the Activity (A498) was 69.09%. The Activity (HCT-15) was 96.63%, the Activity (HL-60(TB)) was 99.5% and the Activity (NCI-H23) was 75.8%. The Activity (HOP-62) was 102.06%, the Activity (EKVX) was 54.36% and the Activity (UACC-62) was 69.6%. It also gave an Activity (UACC-257) of 88.64%, an Activity (MDA-MB-435) of 84.21% and an Activity (HOP-92) of 72.84%. The Activity (IGROV-1) was 98.62%, the Activity (T47D) was 69.36% and the Activity (SK-MEL-28) was 97.08%. It also gave an Activity (COLO 205) of 113.25%, an Activity (ACHN) of 94.59% and an Activity (CCRF-CEM) of 94.38%. It also gave an Activity (786-0) of 115.97%, an Activity (SK-MEL-2) of 100.76% and an Activity (Malme-3M) of 106.35%. For the same molecule, the Activity (SK-OV-3) was 94.6%, the Activity (BT-549) was 89.1% and the Activity (SN12C) was 101.52%. It also gave an Activity (SNB-19) of 109.63%, an Activity (NCI-H322M) of 79.41% and an Activity (MDA-MB-468) of 84.91%. The Activity (MCF7) was 79.85%, the Activity (MDA-MB-231) was 84.32% and the Activity (RXF 393) was 90.86%. For the same molecule, the Activity (NCI/ADR-RES) was 91.67%, the Activity (KM12) was 90.06% and the Activity (SNB-75) was 71.75%. The Activity (SF-539) was 97.52%.

For `O=C1/C(=C\c2cn(C(=O)c3c(Cl)cccc3Cl)c3ccccc23)c2ccccc2N1C(=O)c1c(Cl)cccc1Cl`, the Activity (TK-10) was 101%, the Activity (CAKI-1) was 67.5% and the Activity (HCC 2998) was 116%. The Activity (DU-145) was 135%, the Activity [2] was 75% and the Activity (HT-29) was 108%. It also gave an Activity (MOLT-4) of 84%, an Activity (U-251) of 87.1% and an Activity (SF-295) of 90.6%. The Activity (OVCAR-3) was 96.7%, the Activity (PC-3) was 73.1% and the Activity (K562) was 85.2%. The Activity (A549) was 91.2%, the Activity (M14) was 94.2% and the Activity (OVCAR-8) was 94.1%. It also gave an Activity (OVCAR-5) of 83.7%, an Activity (HCT-116) of 82.5% and an Activity (NCI-H226) of 92.9%. The Activity (NCI-H460) was 114%, the Activity (OVCAR-4) was 104% and the Activity (SW-620) was 117%. For the same molecule, the Activity (SK-MEL-5) was 84.8%, the Activity (NCI-H522) was 87.4% and the Activity [1] was 152%. It also gave an Activity (UO-31) of 72%, an Activity (SF-268) of 95.7% and an Activity (LOX IMVI) of 95.8%. For the same molecule, the Activity (A498) was 126%, the Activity (HCT-15) was 65.9% and the Activity (HL-60(TB)) was 109%. The Activity (NCI-H23) was 96.6%, the Activity (HOP-62) was 98.7% and the Activity (EKVX) was 99.4%. For the same molecule, the Activity (UACC-62) was 63.8%, the Activity (UACC-257) was 104% and the Activity (MDA-MB-435) was 112%. The Activity (HOP-92) was 48.5%, the Activity (IGROV-1) was 69.9% and the Activity (T47D) was 91.6%. For the same molecule, the Activity (SK-MEL-28) was 103%, the Activity (COLO 205) was 69% and the Activity (ACHN) was 78.6%. It also gave an Activity (CCRF-CEM) of 87%, an Activity (786-0) of 100% and an Activity (SK-MEL-2) of 92.3%. For the same molecule, the Activity (Malme-3M) was 94.9%, the Activity (SK-OV-3) was 93.4% and the Activity (BT-549) was 85.3%. The Activity (SN12C) was 92.7%, the Activity (SNB-19) was 97.3% and the Activity (NCI-H322M) was 124%. For the same molecule, the Activity (MDA-MB-468) was 126%, the Activity (MCF7) was 84.8% and the Activity (MDA-MB-231) was 74.3%. For the same molecule, the Activity (RXF 393) was 113%, the Activity (NCI/ADR-RES) was 104% and the Activity (KM12) was 99.3%. It also gave an Activity (SNB-75) of 88.8% and an Activity (SF-539) of 95%.
